Results gathered from unrelated publications.
ache: Acetylcholinesterase (ache, Electrophorus electricus, UniProt O42275)
STK32A: Serine/threonine-protein kinase 32A (STK32A, Homo sapiens, UniProt Q8WU08)
STK17B: Serine/threonine-protein kinase 17B (STK17B, Homo sapiens, UniProt O94768)
MAP3K21: Mitogen-activated protein kinase kinase kinase 21 (MAP3K21, Homo sapiens, UniProt Q5TCX8)
RPS6KB2: Ribosomal protein S6 kinase beta-2 (RPS6KB2, Homo sapiens, UniProt Q9UBS0)
S1PR1: Sphingosine 1-phosphate receptor 1 (S1PR1, Homo sapiens, UniProt P21453)

| SMILES | target | test | test system | setting | quantity | result |
| --- | --- | --- | --- | --- | --- | --- |
| O[C@@H]1[C@H](O)CO[C@H]1n1cnc2c(NCc3cccc(Cl)c3)nc(Cl)nc21 | Adenosine receptor A1 (ADORA1, Homo sapiens, UniProt P30542) | ligand displacement, radioligand |  | 10 µM, cell membranes | inhibition | 36% |
| COc1cc2c(cc1OC)C(=O)N(Cc1n[nH]c3ccccc13)C2 | ache | enzyme activity, inhibitor |  | 1 µM | inhibition | 5.12% |
| Cn1c2c(c3ccc(Cl)c(Cl)c31)C(C#N)C1(CCOCC1)NC2=O (stereo not drawn) | STK32A | thermal stability, DSF |  | 10 µM | ΔTm | -0.3 °C |
| O=C(Nc1cccc(Nc2ncc(Br)c(NCCc3cnc[nH]3)n2)c1)N1CCCC1 | STK17B | enzyme activity, inhibitor, radiometric |  | 1 µM | remaining activity | 1% |
| CC(C)(C)c1nc2c(s1)c1nc(N)ncc1c1ccc(NS(=O)(=O)c3c(F)cccc3F)c(F)c12 | MAP3K21 | enzyme activity, inhibitor, radiometric |  | 1 µM | remaining activity | 90% |
| COc1cc2c(cc1OC)C(=O)N(CCc1c[nH]c3ccccc13)C2 | ache | enzyme activity, inhibitor |  | 1 µM | inhibition | -4.59% |
| O=C(NCCCNc1nc(Nc2cccc(NC(=O)N3CCCC3)c2)ncc1I)c1cccs1 | STK17B | enzyme activity, inhibitor, radiometric |  | 1 µM | remaining activity | 4% |
| CCCOc1ccc(OC)c(F)c1C(=O)c1ccc(C(=O)N[C@@H]2CNC[C@H]2NC(=O)c2ccc3[nH]ncc3c2)cc1 | RAC-gamma serine/threonine-protein kinase (AKT3, Homo sapiens, UniProt Q9Y243) | enzyme activity, inhibitor |  | 0.1 µM | remaining activity | 88% |
| CC(C)(O)[C@H]1CC[C@H](Nc2ccc3ncc(-c4cccc(C(F)(F)F)c4)n3n2)CC1 | RPS6KB2 | enzyme activity, inhibitor |  | 1 µM | remaining activity | 82.3% |
| COc1cc2c(cc1OC)C(=O)N(Cc1ccc(-c3cccs3)nc1)C2 | ache | enzyme activity, inhibitor |  | 1 µM | inhibition | -4.2% |
| O=C(NCCCNc1nc(Nc2cccc(NC(=O)N3CCCC3)c2)ncc1Br)C1CCC1 | STK17B | enzyme activity, inhibitor, radiometric |  | 1 µM | remaining activity | 0% |
| Cn1c2c(Cl)c(Cl)ccc2c2cn[nH]c(=O)c21 | STK32A | thermal stability, DSF |  | 10 µM | ΔTm | -0.4 °C |
| Cc1nn(CC(F)(F)F)cc1Nc1ncc(Br)c(NCc2ccc(S(N)(=O)=O)cc2)n1 | STK17B | enzyme activity, inhibitor, radiometric |  | 1 µM | remaining activity | 47% |
| CCc1cc(-c2noc(-c3cc(OC)nc(C4CCCC4)c3)n2)cc(C)c1OC[C@@H](O)CO | S1PR1 | calcium signal, agonist, fluorescence | HUVEC |  | Emax | 37% |
| c1cc(CN2CCOCC2)cc(Nc2ncc(C3CC3)c(NCCc3c[nH]cn3)n2)c1 | STK17B | enzyme activity, inhibitor, radiometric |  | 1 µM | remaining activity | 14% |
| CCc1cc(/C(C)=N/OCc2ccc(C3CCCCC3)c(C(F)(F)F)c2)ccc1CN1CC(C(=O)O)C1 | S1PR1 | calcium signal, agonist, fluorescence | HUVEC |  | Emax | 85% |
| COc1ccc2[nH]cc(CCN3Cc4cc(OC)c(OC)cc4C3=O)c2c1 | ache | enzyme activity, inhibitor |  | 1 µM | inhibition | 3.28% |
| CC/C=C\C/C=C\C/C=C\C/C=C\C/C=C\C/C=C\CCC(=O)O | Polyunsaturated fatty acid lipoxygenase ALOX15 (ALOX15, Homo sapiens, UniProt P16050) | enzyme activity, substrate, absorbance |  |  | Km | 6.7 µM |
| Cc1ccc(C(=O)NCc2ccsc2)cc1C#Cc1cn(C(C)C)c2ncnc(N)c12 | MAP3K21 | enzyme activity, inhibitor |  | 1 µM | activity vs control | 81% |
| CC(C)(C)c1nc(-c2cccc(NS(=O)(=O)c3c(F)cccc3F)c2F)c(-c2ccnc(N)n2)s1 | RPS6KB2 | enzyme activity, inhibitor, radiometric |  | 1 µM | remaining activity | 98% |
| COc1cc2c(cc1OC)C(=O)N(Cc1ccc3ccccc3n1)C2 | ache | enzyme activity, inhibitor |  | 1 µM | inhibition | 3.28% |
| Cc1nn(CC(F)(F)F)cc1Nc1ncc(C2CC2)c(NCCCNC(=O)C2CCC2)n1 | STK17B | enzyme activity, inhibitor, radiometric |  | 1 µM | remaining activity | 13% |
| Cn1c2c(c3ccc(Cl)c(Cl)c31)C(C#N)C(C)(C)NC2=O (stereo not drawn) | STK32A | thermal stability, DSF |  | 10 µM | ΔTm | -0.1 °C |
| COc1cc2c(cc1OC)C(=O)N(Cc1nccc3ccccc13)C2 | ache | enzyme activity, inhibitor |  | 1 µM | inhibition | -0.79% |
| NS(=O)(=O)c1ccc(CNc2nc(Nc3cccc(CN4CCOCC4)c3)ncc2C2CC2)cc1 | STK17B | enzyme activity, inhibitor, radiometric |  | 1 µM | remaining activity | 84% |
| COc1cc2c(cc1OC)C(=O)N(Cc1cccnc1)C2 | ache | enzyme activity, inhibitor |  | 1 µM | inhibition | 0.13% |
| Cc1nn(CC(F)(F)F)cc1Nc1ncc(C2CC2)c(NCc2ccc(S(N)(=O)=O)cc2)n1 | STK17B | enzyme activity, inhibitor, radiometric |  | 1 µM | remaining activity | 88% |
